hDAT+cocaine: changed hDAT dopamine uptake under cocaine IC80, either direction, primary screen, cocaine antagonist project, cell-based, LLC-PK1 hDAT, [14C]-dopamine uptake, MLSMR; LLC-PK1 hDAT cells, [14C]-dopamine uptake with cocaine IC80; actives deviate in either direction; B-score at 10 µM; 110,000 compounds, 1.3% hits;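 active = Z score or B-score, a plate-position-corrected score, falls beyond the plate's 99.7% confidence bounds, in either direction; inactive = both scores lie inside the 99.7% bounds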
Target sequence (Q01959 whole entry, looked up): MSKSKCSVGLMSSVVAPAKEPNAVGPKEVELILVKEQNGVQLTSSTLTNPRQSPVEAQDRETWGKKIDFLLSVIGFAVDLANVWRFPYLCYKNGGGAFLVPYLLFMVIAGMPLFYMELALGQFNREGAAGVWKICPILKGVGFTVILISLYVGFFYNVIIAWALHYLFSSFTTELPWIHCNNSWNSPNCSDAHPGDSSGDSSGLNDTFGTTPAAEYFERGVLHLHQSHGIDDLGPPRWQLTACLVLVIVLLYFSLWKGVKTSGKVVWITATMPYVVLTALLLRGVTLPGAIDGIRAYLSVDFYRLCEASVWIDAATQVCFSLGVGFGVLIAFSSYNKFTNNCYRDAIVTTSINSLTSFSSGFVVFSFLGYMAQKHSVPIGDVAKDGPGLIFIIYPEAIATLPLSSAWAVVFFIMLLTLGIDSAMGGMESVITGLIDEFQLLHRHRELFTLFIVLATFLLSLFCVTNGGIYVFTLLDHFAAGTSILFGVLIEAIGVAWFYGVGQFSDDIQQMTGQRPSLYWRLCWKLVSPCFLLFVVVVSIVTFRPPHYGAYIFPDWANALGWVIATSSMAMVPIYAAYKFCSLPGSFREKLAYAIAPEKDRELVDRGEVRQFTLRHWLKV
LYP act: LYP phosphatase activators, primary screen, biochemical, DiFMUP fluorescence, 2 µM; Tyrosine-protein phosphatase non-receptor type 22 (Homo sapiens), Q9Y2R2; recombinant LYP; 0 = plate median, 100 = signal doubled; activation, % at 2 µM; 96,000 compounds, 0.11% hits;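 active = activation at 2 µM above a set limit, the mean plus 5 SD, cut at about 37% in these data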
PTPN22 inh 2: PTPN22 phosphatase inhibitors, primary screen, biochemical, DiFMUP fluorescence, 2 µM | Tyrosine-protein phosphatase non-receptor type 22 (Homo sapiens), Q9Y2R2 | recombinant LYP catalytic domain | 96,000 compounds, 0.21% hits | inhibition, % at 2 µM | AID 640, 2007;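 active = inhibition at 2 µM at or above a set limit, the screen mean plus 3 SD, cut at about 24% in these data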
PLK1 kinase inh: human PLK1 kinase inhibitors, primary screen, biochemical, TR-FRET; inhibition, % at 10 µM; recombinant PLK1 kinase, TR-FRET peptide phosphorylation; 97,000 compounds, 0.53% hits; AID 619, 2007;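 active = inhibition of 50% or more in the single-concentration screen; inactive = inhibition below 50%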
HIV Rev-RRE inh: HIV-1 Rev-RRE binding inhibitors, primary screen, biochemical, FRET, protein-RNA interaction; Rev peptide-RRE RNA binding; inhibition, % at 8 µM; 97,000 compounds, 0.79% hits; AID 704, 2007;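 active = inhibition above the screen-wide mean plus 3 SD, cut at about 35% in these data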
Target sequence (P05866 whole entry, looked up): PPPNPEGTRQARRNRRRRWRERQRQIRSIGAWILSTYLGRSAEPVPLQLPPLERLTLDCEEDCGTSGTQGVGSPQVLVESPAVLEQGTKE
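Assay system: labelled RRE RNA duplex and labelled Rev peptide / Medium: HEPES pH 7.5 salt buffer with EDTA / Reagent: labelled Rev peptide / Schedule: 5 + 15 min at 25 °C / Signal: FRET, excitation 480 nm, emission 540 nm donor and 671 nm acceptor / Benchmarks: DMSO and neomycin B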
PLK1 PBD inh: Plk1 polo box domain binding inhibitors, primary screen, biochemical, fluorescence polarization; inhibition, %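 (tested at about 20 µM)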; Plk1 PBD phosphopeptide binding; 97,000 compounds, 0.13% hits; Serine/threonine-protein kinase PLK1 (Homo sapiens), P53350; in the data active = inhibition above about 34%, passing the limit was not always enough
PLK1 inh conf: PLK1 kinase activity inhibitors, confirmation, biochemical, TR-FRET, duplicate runs; inhibition, % at 10 µM; 210 compounds, 20% hits; recombinant PLK1 kinase, TR-FRET peptide phosphorylation; shares compounds with PLK1 kinase inh;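 active = inhibition at or above 50% in each of two repeat confirmation tests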
TR-FRET interf: compound interference with Plk1 assay readout, artefact control for Plk1 kinase inhibitor project, biochemical, TR-FRET, compound added post-reaction; shares compounds with PLK1 kinase inh; inhibition (interference), % at 10 µM; 210 tested, under 10 active; AID 756, 2007;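 active = both duplicate runs show 50% or greater inhibition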
Large screens that a line does not name were inactive (follow-up assays come after a bar, where shown). Most compounds without a hit are left out; they make up all but 2.7% or so of the library.

O=c1ccc2cc3c([nH]c4ccc(Br)cc43)oc-2c1O	PLK1 kinase inh 71, HIV Rev-RRE inh 37 | PLK1 inh conf inactive | TR-FRET interf inactive
COc1ccc2cc(C#N)c(SCC(=O)N3CCCC3)nc2c1	none
CCOc1ccccc1NC(=S)NCc1ccco1	none
Nc1[nH]ncc1C(=O)Nc1cccc(C(F)(F)F)c1	PLK1 kinase inh 78 | PLK1 inh conf 75 | TR-FRET interf inactive
CCOc1ccc(C2c3c(oc4ccccc4c3=O)C(=O)N2CCCN2CCOCC2)cc1OCC (stereo not given)	PLK1 kinase inh 74 (no result: LYP act, PTPN22 inh 2) | PLK1 inh conf inactive | TR-FRET interf inactive
c1ccc2c(-c3ccncc3)c[nH]c2c1	PLK1 kinase inh 78.0 | PLK1 inh conf 70.6 | TR-FRET interf inactive
Cn1nnnc1SCC(=O)Nc1ccc(N2CCOCC2)cc1	PLK1 kinase inh 74.8 | PLK1 inh conf inactive | TR-FRET interf inactive
CC1Cn2c(nnc2-c2ccccc2O)S1 (stereo not given)	none
COc1ccc(NCCNc2ccc(OC)cc2)cc1	none
Cc1nn(Cc2ccc(Cl)cc2)c(C)c1NC(=O)C1CC=CCC1C(=O)O (stereo not given)	none
CCOc1ccc(/C=N/NC(=O)COc2ccccc2-c2ccccc2)cc1	none
CC1CCN(CC(O)COc2ccc(F)cc2)CC1 (stereo not given)	PLK1 kinase inh 75 (no result: LYP act, PTPN22 inh 2) | PLK1 inh conf inactive | TR-FRET interf inactive
N#Cc1c(NC(=O)CSc2ncnc3sccc23)oc(-c2ccco2)c1-c1ccco1	PLK1 kinase inh 77 | PLK1 inh conf inactive | TR-FRET interf inactive
CCOc1ccc(-c2nc(CSCC(=O)N3CCN(C(=O)c4ccco4)CC3)c(C)o2)cc1	PLK1 kinase inh 73.9 (no result: LYP act, PTPN22 inh 2) | PLK1 inh conf inactive | TR-FRET interf inactive
Cc1ccc(C(=O)CN(C(=O)c2ccc(Cl)c(Cl)c2)N2C(=O)C3C4C=CC(C4)C3C2=O)cc1 (stereo not given)	none
Cc1ccc(S(=O)(=O)N/N=C\c2cn(-c3ccccc3)nc2-c2ccccc2)cc1	none
O=C1C2C3C=CC(C4CC34)C2C(=O)N1/N=C/c1ccc(-c2ccc(Cl)cc2[N+](=O)[O-])o1 (stereo not given)	none
Cc1ccc(C2CC(c3ccc(C)cc3)n3nc(N)nc3N2)cc1 (stereo not given)	none
CCC(C)Sc1nnc(Cc2cc(=O)[nH]c(=O)[nH]2)n1-c1ccc(F)cc1 (stereo not given)	PLK1 kinase inh 72.0 (no result: LYP act, PTPN22 inh 2) | PLK1 inh conf inactive | TR-FRET interf inactive
COc1ccc(C2C(C#N)=C(N)N3C(=C2C#N)Sc2ccccc23)cc1 (stereo not given)	none (no result: LYP act, PTPN22 inh 2, PLK1 kinase inh, HIV Rev-RRE inh, PLK1 PBD inh)
COC(=O)c1[nH]c2ccc(Cl)cc2c1NC(=O)CN1CCC(C(N)=O)CC1	PLK1 kinase inh 71.9 | PLK1 inh conf inactive | TR-FRET interf inactive
COc1ccc(Cl)cc1NC(=O)Cn1c(=O)n2nc(C)nc2c2ccccc21	PLK1 kinase inh 77.9 (no result: LYP act, PTPN22 inh 2) | PLK1 inh conf inactive | TR-FRET interf inactive
CC1CCN(C(c2ccc(N(C)C)cc2)c2nnnn2Cc2ccccc2)CC1 (stereo not given)	none
O/N=C/c1cc(Cl)ccc1OCc1cccc2ccccc12	none
Cc1c(NC(=O)C(C)N2C(=O)C3C4C=CC(C4)C3C2=O)c(=O)n(-c2ccccc2)n1C (stereo not given)	PLK1 kinase inh 71 (no result: LYP act, PTPN22 inh 2) | PLK1 inh conf inactive | TR-FRET interf inactive
Brc1ccc([C@H]2CN3CCSC3=N2)cc1	none (no result: LYP act, PTPN22 inh 2, PLK1 kinase inh, HIV Rev-RRE inh, PLK1 PBD inh)
COC(=O)c1[nH]c2ccc(C)cc2c1NC(=O)CN1CCN(c2ccccc2)CC1	none
Cc1ccc(NCc2nnc(SCC(=O)NCCc3ccccc3)n2C)cc1	none
Cc1cc(N)ccc1N1CCCC1	PLK1 kinase inh 80 | PLK1 inh conf inactive | TR-FRET interf inactive
Cc1cc(C)cc(CC2CC(=O)N(c3ccc(Cl)cn3)C2=O)c1 (stereo not given)	none
CCCc1[nH]nc2c1C(c1ccc(O)c(OC)c1)C(C#N)=C(N)O2 (stereo not given)	PLK1 kinase inh 109.2 (no result: hDAT+cocaine) | PLK1 inh conf inactive | TR-FRET interf inactive
CC(C)(CC(=O)N1CCN(c2ccc(Cl)cc2)CC1)CC1=NS(=O)(=O)c2ccccc2N1	none (no result: hDAT+cocaine)
COCCn1c(SCc2cccnc2)nnc1-c1c[nH]c2ccccc12	PLK1 kinase inh 75 (no result: LYP act, PTPN22 inh 2) | PLK1 inh conf inactive | TR-FRET interf inactive
Cc1nc2c([nH]1)C1(CCN(Cc3ccccc3)CC1)C(C#N)=C(N)O2	PLK1 kinase inh 70.1 | PLK1 inh conf 71.9 | TR-FRET interf inactive
NNc1ncnc2c1cnn2-c1ccccc1	PLK1 kinase inh 75 | PLK1 inh conf 68 | TR-FRET interf inactive
NC(=O)c1ccccc1N/C=C/C(=O)c1cccs1	none (no result: LYP act, PTPN22 inh 2)
O=C(Nc1cccnc1)c1ccccc1O	none
CCOC(=O)C1CCCN(C(=O)COc2ccccc2O)C1 (stereo not given)	none
Cc1cc(C)nc(SCc2nnc(SCC(=O)N3CCCc4ccccc43)n2C)n1	none
CCCn1c(=N)n(CCOCCOCCn2c(=N)n(CCC)c3ccccc32)c2ccccc21	none (no result: hDAT+cocaine)
Cc1nn2c(=O)cc(CSc3nc4ccccc4[nH]3)nc2s1	PLK1 kinase inh 74 (no result: LYP act, PTPN22 inh 2) | PLK1 inh conf inactive | TR-FRET interf inactive
O=C(C1=C(O)C(=O)N(c2ncccn2)C1c1ccc(Cl)cc1)c1ccco1 (stereo not given)	none
CCCc1[nH]nc2c1C(c1ccncc1)C(C#N)=C(N)O2 (stereo not given)	none
Cc1cccc(N=Nc2c(N)n[nH]c2-c2ccc(Cl)cc2)c1	PLK1 kinase inh 71 | PLK1 inh conf 59 | TR-FRET interf inactive
CC1(c2ccccc2)NC(=O)N(CC(=O)Nc2ccc3c(c2)OCO3)C1=O (stereo not given)	PLK1 kinase inh 90.7 | PLK1 inh conf inactive | TR-FRET interf inactive
Nc1ncnc(Nc2ccccc2C(F)(F)F)n1	PLK1 kinase inh 72 | PLK1 inh conf 70 | TR-FRET interf inactive
CCOC(=O)c1sc2nc[nH]c(=O)c2c1C	PLK1 kinase inh 79 | PLK1 inh conf 73 | TR-FRET interf inactive
O=C(CCc1ccccc1)N1CCN(CCO)CC1	PLK1 kinase inh 74 (no result: LYP act, PTPN22 inh 2) | PLK1 inh conf inactive | TR-FRET interf inactive
COC(=O)C1=C(C)N(CCCC(=O)O)C(=O)NC1c1ccc(C#N)cc1 (stereo not given)	none (no result: LYP act, PTPN22 inh 2, PLK1 kinase inh, HIV Rev-RRE inh, PLK1 PBD inh)
CCOC(=O)CNC(c1ccccc1)c1cc(Br)ccc1NC(=O)OCC (stereo not given)	PLK1 kinase inh 93 | PLK1 inh conf inactive | TR-FRET interf inactive

From PubChem BioAssay
